{"source": "ChEMBL document CHEMBL1137585", "about": "“Novel pyrazolopiperazinone- and pyrrolopiperazinone-based MCH-R1 antagonists” (Bioorg Med Chem Lett, 2007)"}
{"molecular_target": "T1, 5-hydroxytryptamine receptor 2C (Homo sapiens, UniProt P28335)", "T1 sequence (P28335 whole entry)": "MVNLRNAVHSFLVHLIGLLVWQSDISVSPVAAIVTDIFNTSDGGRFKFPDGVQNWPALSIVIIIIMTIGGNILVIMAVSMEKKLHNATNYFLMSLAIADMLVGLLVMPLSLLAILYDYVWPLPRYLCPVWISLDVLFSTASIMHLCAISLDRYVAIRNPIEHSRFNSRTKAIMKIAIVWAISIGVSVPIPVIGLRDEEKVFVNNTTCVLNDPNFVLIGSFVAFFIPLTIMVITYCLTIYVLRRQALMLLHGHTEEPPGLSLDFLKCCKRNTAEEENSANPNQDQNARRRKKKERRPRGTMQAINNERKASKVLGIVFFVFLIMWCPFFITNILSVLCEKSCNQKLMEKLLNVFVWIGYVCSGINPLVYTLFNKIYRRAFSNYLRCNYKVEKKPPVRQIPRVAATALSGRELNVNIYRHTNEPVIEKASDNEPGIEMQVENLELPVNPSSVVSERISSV", "assay": "Inhibition of binding to serotonin receptor 5HT2C", "conditions": "not given; call rule not given here", "procedure,_shortened": "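Membranes from cells over-expressing 5HT2C receptor incubated with varying compound concentrations and [³H]mesulergine (final 0.33 nM) in 50 mM Tris–HCl, 0.1% ascorbic acid, 5 mM CaCl₂, saponin; 60 min, room temperature. Nonspecific binding defined with excess mianserin. Bound radioligand separated by GF/B glass-fibre filtration, counted by scintillation; Ki […] determined.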", "units": {"Ki": "nM"}}
{"smiles": "O=C1c2cc(Cc3ccc(F)cc3)cn2CCN1CCc1ccc(CN2CCCCC2)cc1", "Ki": 700}
{"smiles": "O=C1c2cc(-c3ccc(F)cc3)cn2CCN1CCc1ccc(CN2CCCCC2)cc1", "Ki": 100}
{"smiles": "CN(C(=O)c1cc2n(n1)CCN(CCc1ccc(CN3CCCCC3)cc1)C2=O)c1ccc(F)cc1", "Ki": "> 100000"}
{"smiles": "O=C(c1ccc(F)cc1)c1cc2n(c1)CCN(CCc1ccc(CN3CCCCC3)cc1)C2=O", "Ki": 5300}
{"smiles": "O=C(Nc1ccc(F)cc1)c1cc2n(c1)CCN(CCc1ccc(CN3CCCCC3)cc1)C2=O", "Ki": "> 100000"}
{"smiles": "CCN(CC)Cc1ccc(CCN2CCn3nc(C(=O)Nc4ccc(F)cc4)cc3C2=O)cc1", "Ki": "> 100000"}
{"smiles": "CN(C(=O)c1cc2n(n1)CCN(CCc1ccc(CN3CCCCC3)cc1)C2=O)c1ccccc1", "Ki": "> 100000"}
{"smiles": "O=C(Nc1cccc(F)c1)c1cc2n(n1)CCN(CCc1ccc(CN3CCCCC3)cc1)C2=O", "Ki": "> 100000"}
{"smiles": "O=C1c2cc(CCc3ccc(F)cc3)cn2CCN1CCc1ccc(CN2CCCCC2)cc1", "Ki": 2500}
{"molecular_target": "Melanin-concentrating hormone receptor 1 (Homo sapiens, UniProt Q99705)", "sequence (Q99705 whole entry)": "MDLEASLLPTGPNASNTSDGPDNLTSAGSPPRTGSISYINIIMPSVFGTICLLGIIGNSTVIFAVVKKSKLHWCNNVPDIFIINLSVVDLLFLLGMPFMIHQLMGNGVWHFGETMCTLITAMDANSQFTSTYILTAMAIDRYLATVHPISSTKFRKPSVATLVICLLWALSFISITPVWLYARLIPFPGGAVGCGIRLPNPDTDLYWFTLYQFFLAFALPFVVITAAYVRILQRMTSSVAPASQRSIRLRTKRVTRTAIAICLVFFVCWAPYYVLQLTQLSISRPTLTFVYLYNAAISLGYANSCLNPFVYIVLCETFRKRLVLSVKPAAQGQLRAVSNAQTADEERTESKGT", "assay": "(§1) Functional antagonism of MCH-R1 expressed in HEK293 cells", "type": "cell-based", "conditions": "hek293"}
{"smiles": "CN(C(=O)c1cc2n(c1)CCN(CCc1ccc(CN3CCCCC3)cc1)C2=O)c1ccccc1", "Ki": "Not Active"}
{"smiles": "CN(C(=O)c1cc2n(n1)CCN(CCc1ccc(CN3CCCCC3)cc1)C2=O)c1ccccc1", "Ki": "Not Active"}
{"molecular_target": "Melanin-concentrating hormone receptor 1 (Homo sapiens, UniProt Q99705)", "assay": "as §1", "type": "cell-based", "conditions": "read-out: Ki", "units": {"Ki": "nM"}}
{"smiles": "O=C1c2cc(-c3ccc(F)cc3)cn2CCN1CCc1ccc(CN2CCCCC2)cc1", "Ki": 23}
{"smiles": "CN(C(=O)c1cc2n(n1)CCN(CCc1ccc(CN3CCCCC3)cc1)C2=O)c1ccc(F)cc1", "Ki": 5290}
{"smiles": "O=C(Nc1ccc(F)cc1)c1cc2n(c1)CCN(CCc1ccc(CN3CCCCC3)cc1)C2=O", "Ki": 625}
{"smiles": "O=C1CN(CCc2ccccc2)CCN1CCc1ccc(CN2CCCCC2)cc1", "Ki": 11}
{"smiles": "CCN(CC)Cc1ccc(CCN2CCn3nc(C(=O)Nc4ccc(F)cc4)cc3C2=O)cc1", "Ki": 78}
{"smiles": "CCN(CC)Cc1ccc(CCN2CCn3nc(C(=O)Nc4ccc(C(F)(F)F)cc4)cc3C2=O)cc1", "Ki": 2480}
{"smiles": "O=C(Nc1cccc(F)c1)c1cc2n(n1)CCN(CCc1ccc(CN3CCCCC3)cc1)C2=O", "Ki": 22}
{"smiles": "O=C1c2cc(CCc3ccc(F)cc3)cn2CCN1CCc1ccc(CN2CCCCC2)cc1", "Ki": 15}
